Values after ≈ are worked out from the molar mass of the structure shown.
What was measured:
[1] = system: Streptococcus mitis; experiment: Antimicrobial activity against Streptococcus mitis HK680 with gyrA Ser114Gly, and parC Ser52Gly, Asn91Asp mutation by broth dilution method; assay type: functional
How it was run: (§1)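 Ciprofloxacin and levofloxacin MICs were determined by broth dilution following CLSI (formerly NCCLS) guidance. S. pneumoniae ATCC 6303 and ATCC 49619 served as control strains. Reference strains were S. mitis ATCC 49456 and S. oralis ATCC 10557. The clinical isolates came from patients at a Hong Kong teaching hospital.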

[2] = system: Streptococcus mitis; experiment: Antimicrobial activity against Streptococcus mitis HK125807 with gyrA Ser114Gly, and parC Ser52Gly, Asn91Asp mutation by broth dilution method; assay type: functional; how it was run: as §1
[3] = system: Streptococcus mitis; experiment: Antimicrobial activity against Streptococcus mitis HK467 with gyrA Ser114Gly, Leu155Val and parC Ser52Gly, Asn91Asp, mutation by broth dilution method; assay type: functional; how it was run: as §1
[4] = system: Streptococcus mitis; experiment: Antimicrobial activity against Streptococcus mitis HK666 with gyrA Ser114Gly, and parC Ser52Gly, Asn91Asp, Glu135Asp mutation by broth dilution method; assay type: functional; how it was run: as §1
[5] = system: Streptococcus mitis; experiment: Antimicrobial activity against Streptococcus mitis HK135786 with gyrA Ser114Gly, and parC Ser52Gly, Asn91Asp mutation by broth dilution method; assay type: functional; how it was run: as §1
[6] = system: Streptococcus mitis; experiment: Antimicrobial activity against Streptococcus mitis HK29 with gyrA Ser114Gly, and parC Ser52Gly, Asn91Asp mutation by broth dilution method; assay type: functional; how it was run: as §1
[7] = system: Streptococcus mitis; experiment: Antimicrobial activity against Streptococcus mitis HK677 with gyrA Ser81Leu, Ser114Gly, gyrB Ser494Thr, parC Ser52Gly, Asp83Tyr, Asn91Asp and parE Arg447Ser mutation by broth dilution method; assay type: functional; how it was run: as §1
[8] = system: Streptococcus pneumoniae; experiment: Antimicrobial activity against Streptococcus pneumoniae L5 with parE Ile460Val mutation by broth dilution method
[9] = system: Streptococcus pneumoniae; experiment: Antimicrobial activity against Streptococcus pneumoniae L6 with gyrA Ser81Phe, parC Lys137Asn and parE Ile460Val mutation by broth dilution method
[10] = system: Streptococcus pneumoniae; experiment: Antimicrobial activity against Streptococcus pneumoniae L12 with gyrA Ser81Phe, parC Ser79 Phe and parE Ile460Val mutation by broth dilution method
[11] = system: Streptococcus pneumoniae; experiment: Antimicrobial activity against Streptococcus pneumoniae L13 with parC Asp83Tyr and parE Ile460Val mutation by broth dilution method
[12] = system: Streptococcus pneumoniae; experiment: Antimicrobial activity against Streptococcus pneumoniae L14 with parC Lys137Asn and parE Ile460Val mutation by broth dilution method
[13] = system: Streptococcus pneumoniae; experiment: Antimicrobial activity against Streptococcus pneumoniae L15 with parC Asp83Asn Lys137Asn and parE Ile460Val mutation by broth dilution method
[14] = system: Streptococcus pneumoniae; experiment: Antimicrobial activity against Streptococcus pneumoniae L22 with parC Lys137Asn and parE Ile460Val mutation by broth dilution method
[15] = system: Streptococcus pneumoniae; experiment: Antimicrobial activity against Streptococcus pneumoniae L24 with gyrA Ser81Phe, gyrB Ser494Thr, parC Asp83Asn, Lys137Asn and parE Ile460Val mutation by broth dilution method
[16] = system: Streptococcus viridans; experiment: Antimicrobial activity against Viridans streptococcus L2 with gyrA Ser114Gly, gyrB Ser494Thr and parC Ser52Gly, Asn91Asp mutation by broth dilution method; assay type: functional; how it was run: as §1
[17] = system: Streptococcus viridans; experiment: Antimicrobial activity against Viridans streptococcus L7 with gyrA Ser114Gly, gyrB Ser494Thr and parC Ser52Gly, Asn91Asp mutation by broth dilution method; assay type: functional; how it was run: as §1
[18] = system: Streptococcus viridans; experiment: Antimicrobial activity against Viridans streptococcus L16 with gyrA Ser114Gly, gyrB Ser494Thr and parC Ser52Gly, Asn91Asp mutation by broth dilution method; assay type: functional; how it was run: as §1
[19] = system: Streptococcus viridans; experiment: Antimicrobial activity against Viridans streptococcus L17 with gyrA Ser114Gly, gyrB Ser494Thr and parC Ser52Gly, Asn91Asp mutation by broth dilution method; assay type: functional; how it was run: as §1
[20] = system: Streptococcus viridans; experiment: Antimicrobial activity against Viridans streptococcus L18 with gyrA Ser114Gly, Asp142Asn, gyrB Ser494Thr and parE Ile460Val mutation by broth dilution method; assay type: functional; how it was run: as §1
[21] = system: Streptococcus viridans; experiment: Antimicrobial activity against Viridans streptococcus L19 with gyrA Ser114Gly, gyrB Ser494Thr, parC Ser52Gly, Asn91Asp and parE Ile460Val mutation by broth dilution method; assay type: functional; how it was run: as §1
[22] = system: Streptococcus viridans; experiment: Antimicrobial activity against Viridans streptococcus L21 with gyrB Ser494Thr and parC Lys137Asn mutation by broth dilution method; assay type: functional; how it was run: as §1
[23] = system: Streptococcus viridans; experiment: Antimicrobial activity against Viridans streptococcus L26 gyrA Ser81Phe and parC Lys137Asn mutation by broth dilution method; assay type: functional; how it was run: as §1
[24] = system: Streptococcus pneumoniae; experiment: Antimicrobial activity against atypical Streptococcus pneumoniae L3 with parC Lys137Asn mutation by broth dilution method
[25] = system: Streptococcus pneumoniae; experiment: Antimicrobial activity against atypical Streptococcus pneumoniae L8 with parC Ser52Gly, Phe55His, Ser58Gly, Asn91Asp, Lys197Asn mutation by broth dilution method
[26] = system: Streptococcus pneumoniae; experiment: Antimicrobial activity against atypical Streptococcus pneumoniae L9 with gyrA Ser114Gly, gyrB Ser494Thr and parC Lys137Asn mutation by broth dilution method
[27] = system: Streptococcus pneumoniae; experiment: Antimicrobial activity against atypical Streptococcus pneumoniae L10 with gyrA Ser81Phe and parC Lys197Asn mutation by broth dilution method
[28] = system: Streptococcus pneumoniae; experiment: Antimicrobial activity against atypical Streptococcus pneumoniae L4 by broth dilution method
[29] = system: Streptococcus pneumoniae; experiment: Antimicrobial activity against atypical Streptococcus pneumoniae L1 with gyrA Ser81Phe and parC Ser79Phe, Glu96Asp, Lys197Asn mutation by broth dilution method

`O=C(O)c1cn(C2CC2)c2cc(N3CCNCC3)c(F)cc2c1=O` [CIPROFLOXACIN] was tested, and the MIC [1] was 2 µg/mL (≈ 6.04 µM), the MIC [2] was 2 µg/mL (≈ 6.04 µM) and the MIC [3] was 2 µg/mL (≈ 6.04 µM). The MIC [4] was 2 µg/mL (≈ 6.04 µM), the MIC [5] was 4 µg/mL (≈ 12.1 µM) and the MIC [6] was 4 µg/mL (≈ 12.1 µM). It also gave an MIC [7] of 128 µg/mL (≈ 386 µM), an MIC [8] of 4 µg/mL (≈ 12.1 µM) and an MIC [9] of 8 µg/mL (≈ 24.1 µM). For the same compound, the MIC [10] was 64 µg/mL (≈ 193 µM), the MIC [11] was 4 µg/mL (≈ 12.1 µM) and the MIC [12] was 4 µg/mL (≈ 12.1 µM). The MIC [13] was 8 µg/mL (≈ 24.1 µM), the MIC [14] was 4 µg/mL (≈ 12.1 µM) and the MIC [15] was ≥ 16 µg/mL. It also gave an MIC [16] of 4 µg/mL (≈ 12.1 µM), an MIC [17] of 4 µg/mL (≈ 12.1 µM) and an MIC [18] of 4 µg/mL (≈ 12.1 µM). The MIC [19] was 4 µg/mL (≈ 12.1 µM), the MIC [20] was 4 µg/mL (≈ 12.1 µM) and the MIC [21] was 4 µg/mL (≈ 12.1 µM). The MIC [22] was 16 µg/mL (≈ 48.3 µM), the MIC [23] was 16 µg/mL (≈ 48.3 µM) and the MIC [24] was 4 µg/mL (≈ 12.1 µM). For the same compound, the MIC [25] was 8 µg/mL (≈ 24.1 µM), the MIC [26] was 4 µg/mL (≈ 12.1 µM) and the MIC [27] was 4 µg/mL (≈ 12.1 µM). For the same compound, the MIC [28] was 4 µg/mL (≈ 12.1 µM) and the MIC [29] was > 32 µg/mL.

Reference: ChEMBL document CHEMBL1155167, “Fluoroquinolone resistance in atypical pneumococci and oral streptococci: evidence of horizontal gene transfer of fluoroquinolone resistance determinants from Streptococcus pneumoniae” (2007)
